In ChEMBL document CHEMBL1155459, “On-bead screening of a combinatorial fumaric acid derived peptide library yields antiplasmodial cysteine protease inhibitors with unusual peptide sequences” (J Med Chem, 2009) one finds inhibition data, which are given here for 21 compounds.

Structures are written as SMILES. Peptide text beside a SMILES is read from it.

A short description of assay [1]: Inhibition of Plasmodium falciparum falcipain-2 after 12 hrs by fluorescence spectroscopy-based on-bead assay. On the set-up: concentration or dose not given beside the values. The note with it: concentration not given here. The essentials:
(§1)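 Library members on resin (PEGA, theoretical loading 0.40 mmol/g; added as DMSO suspension, 0.64 mM final inhibitor) preincubated with enzyme 12 h, then Cbz-Phe-Arg-AMC 40 μM added; AMC release followed by fluorescence (ex 380/em 460 nm). Kinetics compared with inhibitor-free amino-PEGA resin.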

In assay [2] the target is Rhodesain (Trypanosoma brucei rhodesiense) (UniProt Q95PM0). In words: Inhibition of Trypanosoma brucei rhodesiense rhodesain after 12 hrs by fluorescence spectroscopy-based on-bead assay. Conditions: concentration not given here. On the set-up: concentration or dose not given beside the values. The essentials:
as §1

Sequence of Rhodesain (Trypanosoma brucei rhodesiense) (Q95PM0 1-450): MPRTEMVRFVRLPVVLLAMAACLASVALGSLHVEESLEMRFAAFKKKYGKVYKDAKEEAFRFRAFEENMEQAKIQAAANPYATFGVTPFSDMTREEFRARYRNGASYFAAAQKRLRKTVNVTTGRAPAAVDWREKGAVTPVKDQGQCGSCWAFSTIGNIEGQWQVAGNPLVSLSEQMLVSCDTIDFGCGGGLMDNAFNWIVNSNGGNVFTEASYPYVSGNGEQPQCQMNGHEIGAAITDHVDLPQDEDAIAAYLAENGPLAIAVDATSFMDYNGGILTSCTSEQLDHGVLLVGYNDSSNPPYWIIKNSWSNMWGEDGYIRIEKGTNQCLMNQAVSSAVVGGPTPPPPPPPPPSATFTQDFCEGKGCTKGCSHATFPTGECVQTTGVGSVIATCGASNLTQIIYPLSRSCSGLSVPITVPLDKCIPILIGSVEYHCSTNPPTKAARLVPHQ

Turning to `CC(C)[C@H](NC(=O)[C@H](C)NC(=O)[C@@H](NC(=O)[C@H](CC(N)=O)NC(=O)/C=C/C(=O)NCC(=O)NCC(=O)N[C@@H](Cc1ccccc1)C(=O)O)c1ccccc1)C(N)=O` (HELM PEPTIDE1{[O=C(/C=C/C(=O)[*:2])NCC(=O)NCC(=O)N[C@@H](Cc1ccccc1)C(=O)O].N.[Phg].A.V.[am]}$$$$V2.0), the results for the inhibition in assay [1] and in assay [2] were 64% and 48%, respectively.
As for `CC(C)[C@H](NC(=O)[C@@H](NC(=O)[C@@H](NC(=O)[C@H](CC(N)=O)NC(=O)/C=C/C(=O)NCC(=O)NCC(=O)N[C@@H](Cc1ccccc1)C(=O)O)c1ccccc1)C(C)C)C(N)=O` (HELM PEPTIDE1{[O=C(/C=C/C(=O)[*:2])NCC(=O)NCC(=O)N[C@@H](Cc1ccccc1)C(=O)O].N.[Phg].V.V.[am]}$$$$V2.0), the values for the inhibition in assay [1] and in assay [2] were 50% and 45%, respectively.
Take `CC(C)[C@H](NC(=O)[C@H](C)NC(=O)[C@H](Cc1ccccc1)NC(=O)[C@H](CCC(N)=O)NC(=O)/C=C/C(=O)NCC(=O)NCC(=O)N[C@@H](Cc1ccccc1)C(=O)O)C(N)=O` (HELM PEPTIDE1{[O=C(/C=C/C(=O)[*:2])NCC(=O)NCC(=O)N[C@@H](Cc1ccccc1)C(=O)O].Q.F.A.V.[am]}$$$$V2.0): the results for the inhibition in assay [1] and in assay [2] were 54% and 41%, respectively.
The matching figures for `CC(C)C[C@H](NC(=O)[C@H](Cc1ccccc1)NC(=O)[C@H](CCC(N)=O)NC(=O)/C=C/C(=O)NCC(=O)NCC(=O)N[C@@H](Cc1ccccc1)C(=O)O)C(=O)N[C@H](C(N)=O)C(C)C` (HELM PEPTIDE1{[O=C(/C=C/C(=O)[*:2])NCC(=O)NCC(=O)N[C@@H](Cc1ccccc1)C(=O)O].Q.F.L.V.[am]}$$$$V2.0): 62% and 57%.
`CC(C)[C@H](NC(=O)[C@@H](NC(=O)[C@H](Cc1ccccc1)NC(=O)[C@H](CCC(N)=O)NC(=O)/C=C/C(=O)NCC(=O)NCC(=O)N[C@@H](Cc1ccccc1)C(=O)O)C(C)C)C(N)=O` (HELM PEPTIDE1{[O=C(/C=C/C(=O)[*:2])NCC(=O)NCC(=O)N[C@@H](Cc1ccccc1)C(=O)O].Q.F.V.V.[am]}$$$$V2.0): the results for the inhibition in assay [1] and in assay [2] were 51% and 42%, respectively.
For the compound `CC[C@H](C)[C@H](NC(=O)[C@H](CCC(N)=O)NC(=O)/C=C/C(=O)NCC(=O)NCC(=O)N[C@@H](Cc1ccccc1)C(=O)O)C(=O)N[C@@H](C)C(=O)N[C@H](C(N)=O)C(C)C` (HELM PEPTIDE1{[O=C(/C=C/C(=O)[*:2])NCC(=O)NCC(=O)N[C@@H](Cc1ccccc1)C(=O)O].Q.I.A.V.[am]}$$$$V2.0), the inhibition in assay [1] and in assay [2] was 38% each time.
For `CC[C@H](C)[C@H](NC(=O)[C@H](CCC(N)=O)NC(=O)/C=C/C(=O)NCC(=O)NCC(=O)N[C@@H](Cc1ccccc1)C(=O)O)C(=O)N[C@@H](CC(C)C)C(=O)N[C@H](C(N)=O)C(C)C` (HELM PEPTIDE1{[O=C(/C=C/C(=O)[*:2])NCC(=O)NCC(=O)N[C@@H](Cc1ccccc1)C(=O)O].Q.I.L.V.[am]}$$$$V2.0), the figures for the inhibition in assay [1] and in assay [2] were 44% and 52%, respectively.
With `CC[C@H](C)[C@H](NC(=O)[C@H](CCC(N)=O)NC(=O)/C=C/C(=O)NCC(=O)NCC(=O)N[C@@H](Cc1ccccc1)C(=O)O)C(=O)N[C@H](C(=O)N[C@H](C(N)=O)C(C)C)C(C)C` (HELM PEPTIDE1{[O=C(/C=C/C(=O)[*:2])NCC(=O)NCC(=O)N[C@@H](Cc1ccccc1)C(=O)O].Q.I.V.V.[am]}$$$$V2.0), the values for the inhibition in assay [1] and in assay [2] were 30% and 37%, respectively.
The matching figures for `CC(C)C[C@H](NC(=O)[C@H](CCC(N)=O)NC(=O)/C=C/C(=O)NCC(=O)NCC(=O)N[C@@H](Cc1ccccc1)C(=O)O)C(=O)N[C@@H](C)C(=O)N[C@H](C(N)=O)C(C)C` (HELM PEPTIDE1{[O=C(/C=C/C(=O)[*:2])NCC(=O)NCC(=O)N[C@@H](Cc1ccccc1)C(=O)O].Q.L.A.V.[am]}$$$$V2.0): 40% and 38%.
The matching figures for `CC(C)C[C@H](NC(=O)[C@H](CCC(N)=O)NC(=O)/C=C/C(=O)NCC(=O)NCC(=O)N[C@@H](Cc1ccccc1)C(=O)O)C(=O)N[C@@H](CC(C)C)C(=O)N[C@H](C(N)=O)C(C)C` (HELM PEPTIDE1{[O=C(/C=C/C(=O)[*:2])NCC(=O)NCC(=O)N[C@@H](Cc1ccccc1)C(=O)O].Q.L.L.V.[am]}$$$$V2.0): 42% and 69%.
With `CC(C)C[C@H](NC(=O)[C@H](CCC(N)=O)NC(=O)/C=C/C(=O)NCC(=O)NCC(=O)N[C@@H](Cc1ccccc1)C(=O)O)C(=O)N[C@H](C(=O)N[C@H](C(N)=O)C(C)C)C(C)C` (HELM PEPTIDE1{[O=C(/C=C/C(=O)[*:2])NCC(=O)NCC(=O)N[C@@H](Cc1ccccc1)C(=O)O].Q.L.V.V.[am]}$$$$V2.0), the inhibition in assay [1] and in assay [2] was 54% in each case.
`CC(C)[C@H](NC(=O)[C@H](C)NC(=O)[C@@H](NC(=O)[C@H](CCC(N)=O)NC(=O)/C=C/C(=O)NCC(=O)NCC(=O)N[C@@H](Cc1ccccc1)C(=O)O)C1CCCCC1)C(N)=O` (HELM PEPTIDE1{[O=C(/C=C/C(=O)[*:2])NCC(=O)NCC(=O)N[C@@H](Cc1ccccc1)C(=O)O].Q.[O=C([C@@H](N[*:1])C1CCCCC1)[*:2]].A.V.[am]}$$$$V2.0): the inhibition in assay [1] is 40%; in assay [2] it was 31%.
For the compound `CC(C)C[C@H](NC(=O)[C@@H](NC(=O)[C@H](CCC(N)=O)NC(=O)/C=C/C(=O)NCC(=O)NCC(=O)N[C@@H](Cc1ccccc1)C(=O)O)C1CCCCC1)C(=O)N[C@H](C(N)=O)C(C)C` (HELM PEPTIDE1{[O=C(/C=C/C(=O)[*:2])NCC(=O)NCC(=O)N[C@@H](Cc1ccccc1)C(=O)O].Q.[O=C([C@@H](N[*:1])C1CCCCC1)[*:2]].L.V.[am]}$$$$V2.0), the inhibition in assay [1] was determined as 45%; in assay [2] it was 71%.
Take `CC(C)[C@H](NC(=O)[C@H](C)NC(=O)[C@@H](NC(=O)[C@H](CCC(N)=O)NC(=O)/C=C/C(=O)NCC(=O)NCC(=O)N[C@@H](Cc1ccccc1)C(=O)O)c1ccccc1)C(N)=O` (HELM PEPTIDE1{[O=C(/C=C/C(=O)[*:2])NCC(=O)NCC(=O)N[C@@H](Cc1ccccc1)C(=O)O].Q.[Phg].A.V.[am]}$$$$V2.0): the inhibition came out at 34% in assay [1] and 17% in assay [2].
Consider `CC(C)C[C@H](NC(=O)[C@@H](NC(=O)[C@H](CCC(N)=O)NC(=O)/C=C/C(=O)NCC(=O)NCC(=O)N[C@@H](Cc1ccccc1)C(=O)O)c1ccccc1)C(=O)N[C@H](C(N)=O)C(C)C` (HELM PEPTIDE1{[O=C(/C=C/C(=O)[*:2])NCC(=O)NCC(=O)N[C@@H](Cc1ccccc1)C(=O)O].Q.[Phg].L.V.[am]}$$$$V2.0), for which the inhibition in assay [1] was determined as 50%; in assay [2] it was 62%.
The like results for `CC(C)[C@H](NC(=O)[C@@H](NC(=O)[C@@H](NC(=O)[C@H](CCC(N)=O)NC(=O)/C=C/C(=O)NCC(=O)NCC(=O)N[C@@H](Cc1ccccc1)C(=O)O)c1ccccc1)C(C)C)C(N)=O` (HELM PEPTIDE1{[O=C(/C=C/C(=O)[*:2])NCC(=O)NCC(=O)N[C@@H](Cc1ccccc1)C(=O)O].Q.[Phg].V.V.[am]}$$$$V2.0) were, in that order, 63% and 45%.
For `CC(=O)NC[C@H](NC(=O)/C=C/C(=O)NCC(=O)NCC(=O)N[C@@H](Cc1ccccc1)C(=O)O)C(=O)N[C@@H](Cc1ccccc1)C(=O)N[C@@H](C)C(=O)N[C@H](C(N)=O)C(C)C` (HELM PEPTIDE1{[O=C(/C=C/C(=O)[*:2])NCC(=O)NCC(=O)N[C@@H](Cc1ccccc1)C(=O)O].[O=C([C@H](CN[*:3])N[*:1])[*:2]].F.A.V.[am]}|PEPTIDE2{[ac]}$PEPTIDE1,PEPTIDE2,2:R3-1:R2$$$V2.0), the inhibition in assay [1] came out at 45%; in assay [2] it was 15%.
The matching figures for `CC(=O)NC[C@H](NC(=O)/C=C/C(=O)NCC(=O)NCC(=O)N[C@@H](Cc1ccccc1)C(=O)O)C(=O)N[C@@H](Cc1ccccc1)C(=O)N[C@@H](CC(C)C)C(=O)N[C@H](C(N)=O)C(C)C` (HELM PEPTIDE1{[O=C(/C=C/C(=O)[*:2])NCC(=O)NCC(=O)N[C@@H](Cc1ccccc1)C(=O)O].[O=C([C@H](CN[*:3])N[*:1])[*:2]].F.L.V.[am]}|PEPTIDE2{[ac]}$PEPTIDE1,PEPTIDE2,2:R3-1:R2$$$V2.0): 59% and 51%.
As for `CC(=O)NC[C@H](NC(=O)/C=C/C(=O)NCC(=O)NCC(=O)N[C@@H](Cc1ccccc1)C(=O)O)C(=O)N[C@@H](Cc1ccccc1)C(=O)N[C@H](C(=O)N[C@H](C(N)=O)C(C)C)C(C)C` (HELM PEPTIDE1{[O=C(/C=C/C(=O)[*:2])NCC(=O)NCC(=O)N[C@@H](Cc1ccccc1)C(=O)O].[O=C([C@H](CN[*:3])N[*:1])[*:2]].F.V.V.[am]}|PEPTIDE2{[ac]}$PEPTIDE1,PEPTIDE2,2:R3-1:R2$$$V2.0), the results for the inhibition in assay [1] and in assay [2] were 46% and 61%, respectively.
In the case of `CC[C@H](C)[C@H](NC(=O)[C@H](CNC(C)=O)NC(=O)/C=C/C(=O)NCC(=O)NCC(=O)N[C@@H](Cc1ccccc1)C(=O)O)C(=O)N[C@@H](C)C(=O)N[C@H](C(N)=O)C(C)C` (HELM PEPTIDE1{[O=C(/C=C/C(=O)[*:2])NCC(=O)NCC(=O)N[C@@H](Cc1ccccc1)C(=O)O].[O=C([C@H](CN[*:3])N[*:1])[*:2]].I.A.V.[am]}|PEPTIDE2{[ac]}$PEPTIDE1,PEPTIDE2,2:R3-1:R2$$$V2.0), the inhibition in assay [1] and in assay [2] was 29% each time.
On to `CC[C@H](C)[C@H](NC(=O)[C@H](CNC(C)=O)NC(=O)/C=C/C(=O)NCC(=O)NCC(=O)N[C@@H](Cc1ccccc1)C(=O)O)C(=O)N[C@@H](CC(C)C)C(=O)N[C@H](C(N)=O)C(C)C` (HELM PEPTIDE1{[O=C(/C=C/C(=O)[*:2])NCC(=O)NCC(=O)N[C@@H](Cc1ccccc1)C(=O)O].[O=C([C@H](CN[*:3])N[*:1])[*:2]].I.L.V.[am]}|PEPTIDE2{[ac]}$PEPTIDE1,PEPTIDE2,2:R3-1:R2$$$V2.0), for which the inhibition in assay [1] worked out at 33%; in assay [2], 60%.

The inhibition is the relative decrease from the control value, in per cent.
